What was measured:
[1] = target: T1, Vascular endothelial growth factor A, long form (Homo sapiens, UniProt P15692); test: Binding affinity to VEGF by surface plasmon-based solution affinity assay
T1 sequence (P15692 whole entry): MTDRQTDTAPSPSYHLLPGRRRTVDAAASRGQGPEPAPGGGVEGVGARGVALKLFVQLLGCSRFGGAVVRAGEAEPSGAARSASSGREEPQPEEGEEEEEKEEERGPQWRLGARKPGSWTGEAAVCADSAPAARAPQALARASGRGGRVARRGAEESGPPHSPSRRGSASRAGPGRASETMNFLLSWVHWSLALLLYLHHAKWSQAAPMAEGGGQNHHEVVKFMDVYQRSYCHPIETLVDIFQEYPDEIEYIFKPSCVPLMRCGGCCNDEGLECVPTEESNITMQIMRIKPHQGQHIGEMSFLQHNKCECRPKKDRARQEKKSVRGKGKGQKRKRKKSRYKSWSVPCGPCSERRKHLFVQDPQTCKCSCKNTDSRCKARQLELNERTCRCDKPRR
Procedure, shortened: (§1)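 Surface plasmon resonance solution affinity assay on heparin-coated CM4 chips. Buffer: HBS-EP (10 mM HEPES pH 7.4, 150 mM NaCl, 3.0 mM EDTA, 0.005% polysorbate 20). Kd is the mean of at least duplicate measurements ± SD.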

Plasma [2] = test: Anticoagulant activity in human plasma by heptest; format: functional
Procedure, shortened: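 Heptest clot assay. Plasma (centrifuged 1800g, 10 min, used within 30 min) incubated with compound 2 min at 37 °C. Factor Xa added, 2 min at 37 °C, then clotting started with Recalmix; read on a ball coagulometer. Normal range 13–20 s; means of two determinations.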

Plasma [3] = test: Anticoagulant activity in human plasma assessed as activated partial thromboplastin time; format: functional
Procedure, shortened: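 Pooled normal human plasma spiked with compound in PBS at 0.1 mg/mL (methods give a 0–100 μg/mL range); APTT elevation measured. Normal range 26–36 s. Values are means of two determinations.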

[4] = target: Fibroblast growth factor 2 (Homo sapiens, UniProt P09038); test: Binding affinity to FGF2 by surface plasmon-based solution affinity assay
Fibroblast growth factor 2, sequence (P09038 143-288 limits assumed): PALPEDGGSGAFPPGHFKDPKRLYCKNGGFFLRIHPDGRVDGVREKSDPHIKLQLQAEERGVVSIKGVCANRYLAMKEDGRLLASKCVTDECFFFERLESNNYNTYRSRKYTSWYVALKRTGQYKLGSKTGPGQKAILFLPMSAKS
Procedure, shortened: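 Surface plasmon resonance solution affinity assay on heparin-coated CM4 chips. FGF-2 binding run in HBS-EP containing 300 mM NaCl. Kd is the mean of at least duplicate measurements ± SD.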

Heparanase = target: T2, Heparanase (Homo sapiens, UniProt Q9Y251); test: Inhibition of human recombinant heparanase
T2 sequence (Q9Y251 whole entry): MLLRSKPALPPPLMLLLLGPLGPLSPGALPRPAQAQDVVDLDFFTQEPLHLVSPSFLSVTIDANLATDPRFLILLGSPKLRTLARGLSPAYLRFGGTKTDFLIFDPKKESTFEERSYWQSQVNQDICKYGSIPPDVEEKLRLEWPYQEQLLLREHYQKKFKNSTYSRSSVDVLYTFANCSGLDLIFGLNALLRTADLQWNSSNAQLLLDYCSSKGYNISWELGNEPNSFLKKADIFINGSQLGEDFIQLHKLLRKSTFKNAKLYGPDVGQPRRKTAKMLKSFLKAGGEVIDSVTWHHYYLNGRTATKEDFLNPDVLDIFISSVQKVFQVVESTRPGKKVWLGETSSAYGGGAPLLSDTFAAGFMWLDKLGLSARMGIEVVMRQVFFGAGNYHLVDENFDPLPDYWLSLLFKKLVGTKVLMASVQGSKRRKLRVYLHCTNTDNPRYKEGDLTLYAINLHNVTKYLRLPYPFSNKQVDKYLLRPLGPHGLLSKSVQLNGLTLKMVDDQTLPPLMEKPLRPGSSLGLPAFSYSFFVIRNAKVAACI
Procedure, shortened: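 Recombinant human heparanase assayed by ultrafiltration with 3H-labelled heparan sulfate as substrate (Km = 1.64 μM). Ki values with standard error were derived from inhibition response curves.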

HUVEC = test: Cytotoxicity against HUVEC; format: cell-based; conditions: human
[5] = target: Fibroblast growth factor 1 (Homo sapiens, UniProt P05230); test: Binding affinity to FGF1 by surface plasmon-based solution affinity assay; procedure, shortened: as §1
Fibroblast growth factor 1, sequence (P05230 whole entry): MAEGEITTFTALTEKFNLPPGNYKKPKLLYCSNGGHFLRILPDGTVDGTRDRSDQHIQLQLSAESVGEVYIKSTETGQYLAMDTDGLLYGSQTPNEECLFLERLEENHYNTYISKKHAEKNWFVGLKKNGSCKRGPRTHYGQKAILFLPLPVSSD

Compound	Kd [1] [nM]	Activity (Plasma [2]) [s]	Time (Plasma [3]) [s]	Kd [4] [nM]	Ki (Heparanase) [nM]	LC50 (HUVEC) [µM]	Kd [5] [nM]
O=S(=O)([O-])OC[C@H]1O[C@H](OCCCCCCCCn2cc(-c3cccc4ccccc34)nn2)[C@@H](O[C@H]2O[C@H](COS(=O)(=O)[O-])[C@@H](OS(=O)(=O)[O-])[C@H](O[C@H]3O[C@H](COS(=O)(=O)[O-])[C@@H](OS(=O)(=O)[O-])[C@H](O[C@H]4O[C@H](COS(=O)(=O)[O-])[C@@H](OS(=O)(=O)[O-])[C@H](O[C@H]5O[C@H](COS(=O)(=O)[O-])[C@@H](OS(=O)(=O)[O-])[C@H](OS(=O)(=O)[O-])[C@@H]5OS(=O)(=O)[O-])[C@@H]4OS(=O)(=O)[O-])[C@@H]3OS(=O)(=O)[O-])[C@@H]2OS(=O)(=O)[O-])[C@@H](OS(=O)(=O)[O-])[C@@H]1OS(=O)(=O)[O-].[Na+].[Na+].[Na+].[Na+].[Na+].[Na+].[Na+].[Na+].[Na+].[Na+].[Na+].[Na+].[Na+].[Na+].[Na+].[Na+]	0.7	20	89	35	360	> 100	0.12
O=S(=O)([O-])OC[C@H]1O[C@H](OCCCCCCCCn2cc(-c3ccccc3)nn2)[C@@H](O[C@H]2O[C@H](COS(=O)(=O)[O-])[C@@H](OS(=O)(=O)[O-])[C@H](O[C@H]3O[C@H](COS(=O)(=O)[O-])[C@@H](OS(=O)(=O)[O-])[C@H](O[C@H]4O[C@H](COS(=O)(=O)[O-])[C@@H](OS(=O)(=O)[O-])[C@H](O[C@H]5O[C@H](COS(=O)(=O)[O-])[C@@H](OS(=O)(=O)[O-])[C@H](OS(=O)(=O)[O-])[C@@H]5OS(=O)(=O)[O-])[C@@H]4OS(=O)(=O)[O-])[C@@H]3OS(=O)(=O)[O-])[C@@H]2OS(=O)(=O)[O-])[C@@H](OS(=O)(=O)[O-])[C@@H]1OS(=O)(=O)[O-].[Na+].[Na+].[Na+].[Na+].[Na+].[Na+].[Na+].[Na+].[Na+].[Na+].[Na+].[Na+].[Na+].[Na+].[Na+].[Na+]	0.62	38.4	96.9	43	420	> 100	0.16
CN(C)c1cccc2c(S(=O)(=O)NCCCCCCCCO[C@H]3O[C@H](COS(=O)(=O)[O-])[C@@H](OS(=O)(=O)[O-])[C@H](OS(=O)(=O)[O-])[C@@H]3O[C@H]3O[C@H](COS(=O)(=O)[O-])[C@@H](OS(=O)(=O)[O-])[C@H](O[C@H]4O[C@H](COS(=O)(=O)[O-])[C@@H](OS(=O)(=O)[O-])[C@H](O[C@H]5O[C@H](COS(=O)(=O)[O-])[C@@H](OS(=O)(=O)[O-])[C@H](OS(=O)(=O)[O-])[C@@H]5OS(=O)(=O)[O-])[C@@H]4OS(=O)(=O)[O-])[C@@H]3OS(=O)(=O)[O-])cccc12.[Na+].[Na+].[Na+].[Na+].[Na+].[Na+].[Na+].[Na+].[Na+].[Na+].[Na+].[Na+].[Na+]	8.9	–	–	130	330	> 100	0.2
O=S(=O)([O-])OC[C@H]1O[C@H](OCCCCCCCCCCCCn2cc(-c3cccc4ccccc34)nn2)[C@@H](O[C@H]2O[C@H](COS(=O)(=O)[O-])[C@@H](OS(=O)(=O)[O-])[C@H](O[C@H]3O[C@H](COS(=O)(=O)[O-])[C@@H](OS(=O)(=O)[O-])[C@H](O[C@H]4O[C@H](COS(=O)(=O)[O-])[C@@H](OS(=O)(=O)[O-])[C@H](O[C@H]5O[C@H](COS(=O)(=O)[O-])[C@@H](OS(=O)(=O)[O-])[C@H](OS(=O)(=O)[O-])[C@@H]5OS(=O)(=O)[O-])[C@@H]4OS(=O)(=O)[O-])[C@@H]3OS(=O)(=O)[O-])[C@@H]2OS(=O)(=O)[O-])[C@@H](OS(=O)(=O)[O-])[C@@H]1OS(=O)(=O)[O-].[Na+].[Na+].[Na+].[Na+].[Na+].[Na+].[Na+].[Na+].[Na+].[Na+].[Na+].[Na+].[Na+].[Na+].[Na+].[Na+]	0.79	–	–	73	270	> 100	0.19
O=S(=O)([O-])OC[C@H]1O[C@H](OCCCn2cc(-c3ccccc3)nn2)[C@@H](O[C@H]2O[C@H](COS(=O)(=O)[O-])[C@@H](OS(=O)(=O)[O-])[C@H](O[C@H]3O[C@H](COS(=O)(=O)[O-])[C@@H](OS(=O)(=O)[O-])[C@H](O[C@H]4O[C@H](COS(=O)(=O)[O-])[C@@H](OS(=O)(=O)[O-])[C@H](O[C@H]5O[C@H](COS(=O)(=O)[O-])[C@@H](OS(=O)(=O)[O-])[C@H](OS(=O)(=O)[O-])[C@@H]5OS(=O)(=O)[O-])[C@@H]4OS(=O)(=O)[O-])[C@@H]3OS(=O)(=O)[O-])[C@@H]2OS(=O)(=O)[O-])[C@@H](OS(=O)(=O)[O-])[C@@H]1OS(=O)(=O)[O-].[Na+].[Na+].[Na+].[Na+].[Na+].[Na+].[Na+].[Na+].[Na+].[Na+].[Na+].[Na+].[Na+].[Na+].[Na+].[Na+]	1.4	–	–	83	350	> 100	0.1
O=S(=O)([O-])OC[C@H]1O[C@H](OCCCCCCCCCCCCn2cc(-c3ccccc3)nn2)[C@@H](O[C@H]2O[C@H](COS(=O)(=O)[O-])[C@@H](OS(=O)(=O)[O-])[C@H](O[C@H]3O[C@H](COS(=O)(=O)[O-])[C@@H](OS(=O)(=O)[O-])[C@H](O[C@H]4O[C@H](COS(=O)(=O)[O-])[C@@H](OS(=O)(=O)[O-])[C@H](O[C@H]5O[C@H](COS(=O)(=O)[O-])[C@@H](OS(=O)(=O)[O-])[C@H](OS(=O)(=O)[O-])[C@@H]5OS(=O)(=O)[O-])[C@@H]4OS(=O)(=O)[O-])[C@@H]3OS(=O)(=O)[O-])[C@@H]2OS(=O)(=O)[O-])[C@@H](OS(=O)(=O)[O-])[C@@H]1OS(=O)(=O)[O-].[Na+].[Na+].[Na+].[Na+].[Na+].[Na+].[Na+].[Na+].[Na+].[Na+].[Na+].[Na+].[Na+].[Na+].[Na+].[Na+]	5.1	–	–	253	270	> 100	2.3
O=S(=O)([O-])OC[C@H]1O[C@H](OCCCn2cc(-c3ccccc3)nn2)[C@@H](O[C@H]2O[C@H](COS(=O)(=O)[O-])[C@@H](OS(=O)(=O)[O-])[C@H](O[C@H]3O[C@H](COS(=O)(=O)[O-])[C@@H](OS(=O)(=O)[O-])[C@H](O[C@H]4O[C@H](COS(=O)(=O)[O-])[C@@H](OS(=O)(=O)[O-])[C@H](OS(=O)(=O)[O-])[C@@H]4OS(=O)(=O)[O-])[C@@H]3OS(=O)(=O)[O-])[C@@H]2OS(=O)(=O)[O-])[C@@H](OS(=O)(=O)[O-])[C@@H]1OS(=O)(=O)[O-].[Na+].[Na+].[Na+].[Na+].[Na+].[Na+].[Na+].[Na+].[Na+].[Na+].[Na+].[Na+].[Na+]	25	–	–	550	610	> 100	0.36
CN(C)c1cccc2c(S(=O)(=O)NCCCO[C@H]3O[C@H](COS(=O)(=O)[O-])[C@@H](OS(=O)(=O)[O-])[C@H](OS(=O)(=O)[O-])[C@@H]3O[C@H]3O[C@H](COS(=O)(=O)[O-])[C@@H](OS(=O)(=O)[O-])[C@H](O[C@H]4O[C@H](COS(=O)(=O)[O-])[C@@H](OS(=O)(=O)[O-])[C@H](O[C@H]5O[C@H](COS(=O)(=O)[O-])[C@@H](OS(=O)(=O)[O-])[C@H](O[C@H]6O[C@H](COS(=O)(=O)[O-])[C@@H](OS(=O)(=O)[O-])[C@H](OS(=O)(=O)[O-])[C@@H]6OS(=O)(=O)[O-])[C@@H]5OS(=O)(=O)[O-])[C@@H]4OS(=O)(=O)[O-])[C@@H]3OS(=O)(=O)[O-])cccc12.[Na+].[Na+].[Na+].[Na+].[Na+].[Na+].[Na+].[Na+].[Na+].[Na+].[Na+].[Na+].[Na+].[Na+].[Na+].[Na+]	12.2	–	–	86	570	> 100	0.79
